What all share (assay type): functional
Test [1] relates to Escherichia coli. Briefly: In Vitro antibacterial activity against (Ec TEM2) Escherichia coli […] strain. An outline of the steps:
(§1)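 Panel of standard ATCC strains plus modified strains: methicillin-resistant, hyperpermeable, β-lactamase-producing (TEM1, TEM2, SHV) and β-lactamase-lacking. MIC determined in Mueller Hinton 2 medium, inoculum 10⁴ cells/mL, incubated 24 h at 37 °C.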

For test [2], the system named is Pseudomonas aeruginosa. Briefly: In Vitro antibacterial activity against (Pa) hyperpermeable Pseudomonas aeruginosa […] strain. In short, it runs like this:
as §1

For test [3], the system named is Escherichia coli. Briefly: In Vitro antibacterial activity against (Ec) Escherichia coli ATCC 25922. In short, it runs like this:
as §1

The test system of test [4] is Pseudomonas aeruginosa. The experiment in a line: In Vitro antibacterial activity against (Pa G242) hyperpermeable Pseudomonas aeruginosa strain. In short, it runs like this: as §1
In test [5] the test system is Pseudomonas aeruginosa. Briefly: In Vitro antibacterial activity against (Pa) Pseudomonas aeruginosa ATCC 27853. An outline of the steps: as §1
Test [6] deals with Escherichia coli. The experiment in a line: In Vitro antibacterial activity against (Ec L) Escherichia coli […] strain. An outline of the steps: as §1
For test [7], the system named is Escherichia coli. The experiment in a line: In Vitro antibacterial activity against (Ec DC2) hyperpermeable Escherichia coli strain. In short, it runs like this:
as §1

Test [8] has as its system Staphylococcus aureus. The experiment in a line: In vitro antibacterial activity against Sa(I) Staphylococcus aureus ATCC 29213. An outline of the steps:
(§2)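 MIC was determined in Mueller Hinton 2 medium with an inoculum of 10⁴ cells/mL and incubation for 24 h at 37 °C. Strains: Sa(I) is S. aureus ATCC 29213; Sa MR(I) is a heterogeneous methicillin-resistant S. aureus; Sa MR(II) is a homogeneous methicillin-resistant S. aureus.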

In test [9] the test system is Staphylococcus aureus. The experiment in a line: In vitro antibacterial activity against Sa MR(II) homogeneous methicillin resistant Staphylococcus aureus. An outline of the steps: as §2
Test [10] has as its system Staphylococcus aureus. Briefly: In vitro antibacterial activity against Sa MR(I) heterogeneous methicillin resistant Staphylococcus aureus. An outline of the steps: as §2
Test [11] deals with Escherichia coli. The experiment in a line: In Vitro antibacterial activity against (Ec SHV) Escherichia coli […] strain. An outline of the steps:
as §1

The subject of test [12] is Escherichia coli. The experiment in a line: In Vitro antibacterial activity against (Ec TEM1) Escherichia coli […] strain. An outline of the steps: as §1
For another test, the system named is Enterococcus faecalis. The experiment in a line: In Vitro antibacterial activity against (Ef) Enterococcus faecalis ATCC 29212. An outline of the steps: as §1
Test [13] concerns Staphylococcus aureus. Briefly: In vitro antibacterial activity against Sa(II) Staphylococcus aureus ATCC 25923. In short, it runs like this: as §1

Our source for the MIC values is ChEMBL document CHEMBL1128718, “2-Substituted penems with amino acid-related side chains: synthesis and antibacterial activity of a new series of beta-lactam antibiotics” (1995).

For orientation: MIC means the lowest concentration that inhibits growth of the organism.

In brackets after ≈: the same amount, converted by molar mass.

Turning to `CCCCOC(=O)CN(C)CC1=C(C(=O)O)N2C(=O)[C@H]([C@@H](C)O)[C@H]2S1`, the MIC in the test on Escherichia coli [1] was over 64 µg/mL; with Pseudomonas aeruginosa [2] it was over 64 µg/mL; in the test with Escherichia coli [3], 32 µg/mL (≈ 85.9 µM); in the test with Pseudomonas aeruginosa [4] it was over 64 µg/mL; in the test with Pseudomonas aeruginosa [5], over 64 µg/mL; with Escherichia coli [6] it was over 64 µg/mL. For the same compound, the MIC with Escherichia coli [7] is 1 µg/mL (≈ 2.68 µM); against Staphylococcus aureus [8] it was 0.5 µg/mL (≈ 1.34 µM); in the test with Staphylococcus aureus [9] it was 16 µg/mL (≈ 43 µM); against Staphylococcus aureus [10], 0.5 µg/mL (≈ 1.34 µM); against Escherichia coli [11], over 64 µg/mL; in the test on Escherichia coli [12], over 64 µg/mL. For the same compound, the MIC came out at 8 µg/mL (≈ 21.5 µM) in the test on Enterococcus faecalis and 0.25 µg/mL (≈ 0.671 µM) against Staphylococcus aureus [13].

Consider `COC(=O)[C@@H]1CCCN1CC1=C(C(=O)O)N2C(=O)[C@H]([C@@H](C)O)[C@H]2S1`, for which the MIC was 8 µg/mL (≈ 22.4 µM) in the test on Escherichia coli [1]; 4 µg/mL (≈ 11.2 µM) against Pseudomonas aeruginosa [2]; 4 µg/mL (≈ 11.2 µM) with Escherichia coli [3]; 8 µg/mL (≈ 22.4 µM) against Pseudomonas aeruginosa [4]; over 64 µg/mL in the test with Pseudomonas aeruginosa [5]; 4 µg/mL (≈ 11.2 µM) in the test with Escherichia coli [6]. The MIC was found to be 2 µg/mL (≈ 5.61 µM) in the test with Escherichia coli [7]; 0.25 µg/mL (≈ 0.701 µM) with Staphylococcus aureus [8]; 4 µg/mL (≈ 11.2 µM) against Staphylococcus aureus [9]; 0.25 µg/mL (≈ 0.701 µM) with Staphylococcus aureus [10]; 8 µg/mL (≈ 22.4 µM) against Escherichia coli [11]; 8 µg/mL (≈ 22.4 µM) with Escherichia coli [12]. The MIC in the test with Enterococcus faecalis amounted to 8 µg/mL (≈ 22.4 µM); with Staphylococcus aureus [13] it was 0.12 µg/mL (≈ 0.337 µM).

Take `C[C@H](C(N)=O)N(C)CC1=C(C(=O)O)N2C(=O)[C@H]([C@@H](C)O)[C@H]2S1`: the MIC against Escherichia coli [1] is 0.25 µg/mL (≈ 0.759 µM); against Pseudomonas aeruginosa [2], 2 µg/mL (≈ 6.07 µM); with Escherichia coli [3], 0.12 µg/mL (≈ 0.364 µM); in the test with Pseudomonas aeruginosa [4], 0.25 µg/mL (≈ 0.759 µM); in the test with Pseudomonas aeruginosa [5] it was over 64 µg/mL; against Escherichia coli [6], 0.12 µg/mL (≈ 0.364 µM). Besides, the MIC is 2 µg/mL (≈ 6.07 µM) in the test with Escherichia coli [7]; 0.03 µg/mL (≈ 0.0911 µM) in the test with Staphylococcus aureus [8]; 2 µg/mL (≈ 6.07 µM) against Staphylococcus aureus [9]; 0.06 µg/mL (≈ 0.182 µM) in the test on Staphylococcus aureus [10]; 1 µg/mL (≈ 3.04 µM) with Escherichia coli [11]; 0.25 µg/mL (≈ 0.759 µM) with Escherichia coli [12]. Moreover, the MIC with Enterococcus faecalis turned out to be 2 µg/mL (≈ 6.07 µM); with Staphylococcus aureus [13] it was 0.06 µg/mL (≈ 0.182 µM).

For the compound `CCN(CC(N)=O)CC1=C(C(=O)O)N2C(=O)[C@H]([C@@H](C)O)[C@H]2S1`, the MIC in the test on Escherichia coli [1] is 1 µg/mL (≈ 3.04 µM); against Pseudomonas aeruginosa [2] it was 2 µg/mL (≈ 6.07 µM); against Escherichia coli [3], 0.5 µg/mL (≈ 1.52 µM); in the test with Pseudomonas aeruginosa [4] it was 0.5 µg/mL (≈ 1.52 µM); with Pseudomonas aeruginosa [5] it was over 64 µg/mL; in the test with Escherichia coli [6] it was 0.5 µg/mL (≈ 1.52 µM). Besides, the MIC in the test on Escherichia coli [7] was 1 µg/mL (≈ 3.04 µM); with Staphylococcus aureus [8], 0.06 µg/mL (≈ 0.182 µM); against Staphylococcus aureus [9] it was 2 µg/mL (≈ 6.07 µM); in the test with Escherichia coli [11] it was 1 µg/mL (≈ 3.04 µM); in the test with Escherichia coli [12], 0.5 µg/mL (≈ 1.52 µM); against Staphylococcus aureus [13] it was 0.06 µg/mL (≈ 0.182 µM).

`C[C@@H](O)[C@H]1C(=O)N2C(C(=O)O)=C(CN3CCCC(C(N)=O)C3)S[C@H]12` (stereo partly drawn): the MIC in the test on Escherichia coli [1] was 4 µg/mL (≈ 11.3 µM); against Pseudomonas aeruginosa [2], 1 µg/mL (≈ 2.81 µM); against Escherichia coli [3], 4 µg/mL (≈ 11.3 µM); in the test on Pseudomonas aeruginosa [4], 4 µg/mL (≈ 11.3 µM); in the test on Pseudomonas aeruginosa [5] it was over 64 µg/mL; in the test with Escherichia coli [6] it was 8 µg/mL (≈ 22.5 µM). The MIC against Escherichia coli [7] was 4 µg/mL (≈ 11.3 µM); in the test with Staphylococcus aureus [8] it was 0.06 µg/mL (≈ 0.169 µM); against Staphylococcus aureus [9], 2 µg/mL (≈ 5.63 µM); against Staphylococcus aureus [10], 0.12 µg/mL (≈ 0.338 µM); with Escherichia coli [11], 4 µg/mL (≈ 11.3 µM); with Escherichia coli [12], 4 µg/mL (≈ 11.3 µM). In addition, the MIC in the test with Enterococcus faecalis is 32 µg/mL (≈ 90 µM); in the test on Staphylococcus aureus [13] it was 0.06 µg/mL (≈ 0.169 µM).

Turning to `C[C@@H](O)[C@H]1C(=O)N2C(C(=O)O)=C(CN(C)CC(=O)N(C)C)S[C@H]12`, the MIC against Escherichia coli [1] was 1 µg/mL (≈ 2.91 µM); against Pseudomonas aeruginosa [2], 4 µg/mL (≈ 11.6 µM); against Escherichia coli [3], 0.5 µg/mL (≈ 1.46 µM); against Pseudomonas aeruginosa [4], 0.5 µg/mL (≈ 1.46 µM); with Pseudomonas aeruginosa [5], over 64 µg/mL; in the test on Escherichia coli [6] it was 0.5 µg/mL (≈ 1.46 µM). Moreover, the MIC in the test on Escherichia coli [7] stood at 1 µg/mL (≈ 2.91 µM); in the test on Staphylococcus aureus [8] it was 0.25 µg/mL (≈ 0.728 µM); with Staphylococcus aureus [9], 4 µg/mL (≈ 11.6 µM); with Escherichia coli [11], 1 µg/mL (≈ 2.91 µM); in the test with Escherichia coli [12], 1 µg/mL (≈ 2.91 µM); in the test on Staphylococcus aureus [13], 0.12 µg/mL (≈ 0.349 µM).

Consider `C[C@@H](O)[C@H]1C(=O)N2C(C(=O)O)=C(SCCNC=N)C[C@H]12` [IMIPENEM ANHYDROUS], for which the MIC against Escherichia coli [1] was found to be 0.25 µg/mL (≈ 0.835 µM); against Pseudomonas aeruginosa [2], 0.25 µg/mL (≈ 0.835 µM); against Escherichia coli [3], 0.12 µg/mL (≈ 0.401 µM); in the test with Pseudomonas aeruginosa [4] it was 0.25 µg/mL (≈ 0.835 µM); in the test on Pseudomonas aeruginosa [5] it was 1 µg/mL (≈ 3.34 µM); with Escherichia coli [6] it was 0.12 µg/mL (≈ 0.401 µM). The MIC in the test on Escherichia coli [7] stood at 0.5 µg/mL (≈ 1.67 µM); in the test on Staphylococcus aureus [8], 0.015 µg/mL (≈ 0.0501 µM); against Staphylococcus aureus [9] it was 0.25 µg/mL (≈ 0.835 µM); in the test with Staphylococcus aureus [10] it was 0.12 µg/mL (≈ 0.401 µM); against Escherichia coli [11] it was 0.25 µg/mL (≈ 0.835 µM); in the test on Escherichia coli [12], 0.25 µg/mL (≈ 0.835 µM). Also, the MIC with Enterococcus faecalis came to 0.5 µg/mL (≈ 1.67 µM); against Staphylococcus aureus [13] it was 0.015 µg/mL (≈ 0.0501 µM).

Consider `C[C@@H](O)[C@H]1C(=O)N2C(C(=O)O)=C(CN(CC(N)=O)CC(N)=O)S[C@H]12`, for which the MIC was 0.25 µg/mL (≈ 0.698 µM) with Escherichia coli [1]; 0.5 µg/mL (≈ 1.4 µM) in the test with Pseudomonas aeruginosa [2]; 0.12 µg/mL (≈ 0.335 µM) in the test with Escherichia coli [3]; 0.25 µg/mL (≈ 0.698 µM) with Pseudomonas aeruginosa [4]; over 64 µg/mL in the test with Pseudomonas aeruginosa [5]; 0.25 µg/mL (≈ 0.698 µM) against Escherichia coli [6]. For the same compound, the MIC was 0.25 µg/mL (≈ 0.698 µM) against Escherichia coli [7]; 0.12 µg/mL (≈ 0.335 µM) against Staphylococcus aureus [8]; 1 µg/mL (≈ 2.79 µM) in the test with Staphylococcus aureus [9]; 0.25 µg/mL (≈ 0.698 µM) against Staphylococcus aureus [10]; 0.5 µg/mL (≈ 1.4 µM) against Escherichia coli [11]; 0.25 µg/mL (≈ 0.698 µM) in the test on Escherichia coli [12]. Moreover, the MIC in the test with Enterococcus faecalis was over 64 µg/mL; against Staphylococcus aureus [13], 0.06 µg/mL (≈ 0.167 µM).
